Our source for the Relative efficacy, IC50 and EC50 values is ChEMBL document CHEMBL1133778, “3,5-Disubstituted-4-hydroxyphenyls linked to 3-hydroxy-2-methyl-4(1H)-pyridinone: potent inhibitors of lipid peroxidation and cell toxicity” (J Med Chem, 2000).

As a reminder, the pIC50 is the negative decadic logarithm of the IC50, by convention in mol/L. By pEC50 is commonly meant the EC50 on a negative log10 scale, so that one unit is a factor of ten. Low readings indicate a high EC50, high ones a low EC50.

For assay [1], the species on record is Rattus norvegicus. Nature of the assay: Relative efficacy gives an indication of the percent of viable cells (Rat cerebellar granule cells) at the maximal efficacious concentration of 0.6 uM. Type of assay: functional.
The species named for assay [2] is Rattus norvegicus. As to the kind of experiment: Compound was tested for 50% Inhibition of lipid peroxidation in rat brain homogenate. Type of assay: functional.
The species entered for assay [3] is Rattus norvegicus. As to the kind of experiment: Ability to protect cerebellar granule cells (CGC) from iodoacetate (IAA)-induced toxicity. The assay is classed as functional, cell-based.
For assay [4], the species on record is Rattus norvegicus. As to the kind of experiment: Relative efficacy gives an indication of the percent of viable cells (Rat cerebellar granule cells) at the maximal efficacious concentration of 33.3 uM. The assay is classed as functional.
Assay [5] is filed under the species Rattus norvegicus. As to the kind of experiment: Relative efficacy gives an indication of the percent of viable cells (Rat cerebellar granule cells) at the maximal efficacious concentration of 0.3 uM. The assay is classed as functional.
The species named for assay [6] is Rattus norvegicus. As to the kind of experiment: Relative efficacy gives an indication of the percent of viable cells (Rat cerebellar granule cells) at the maximal efficacious concentration of 0.4 uM. Type of assay: functional.
Assay [7] is filed under the species Rattus norvegicus. Nature of the assay: Relative efficacy gives an indication of the percent of viable cells (Rat cerebellar granule cells) at the maximal efficacious concentration of 26.8 uM. The assay is classed as functional.
The species named for assay [8] is Rattus norvegicus. Nature of the assay: Relative efficacy gives an indication of the percent of viable cells (Rat cerebellar granule cells) at the maximal efficacious concentration of 5.0 uM. Type of assay: functional.
The species entered for assay [9] is Rattus norvegicus. Nature of the assay: Relative efficacy gives an indication of the percent of viable cells (Rat cerebellar granule cells) at the maximal efficacious concentration of 6 uM. Type of assay: functional.
Assay [10] is filed under the species Rattus norvegicus. Nature of the assay: Relative efficacy gives an indication of the percent of viable cells (Rat cerebellar granule cells) at the maximal efficacious concentration of 46.7 uM. Type of assay: functional. In outline: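 Rat cerebellar granule cells exposed to 30 µM iodoacetate for 30 min in physiological salt solution, which was then replaced with maintenance medium containing test compound. Viability was read 24 h later. Relative efficacy is the percent of viable cells at the maximal efficacious concentration.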

Assay [11] is filed under the species Rattus norvegicus. As to the kind of experiment: Relative efficacy gives an indication of the percent of viable cells (Rat cerebellar granule cells) at the maximal efficacious concentration of 77.8 uM. The assay is classed as functional.

SMILES strings stand for the structures. pEC50, pIC50: −log10 of the molar value.

`Cc1c(O)c(=O)ccn1CCCCc1cc(C(C)(C)C)c(O)c(C(C)(C)C)c1` had a Relative efficacy in the assay listed under Rattus norvegicus [1] of 0.7. The compound further had a pIC50 in the assay listed under Rattus norvegicus [2] of 5.54. The pEC50 in the assay filed under Rattus norvegicus [3] is 6.22.
In the assay listed under Rattus norvegicus [2], `COc1cc(CCn2ccc(=O)c(O)c2C)cc(OC)c1O` gave a pIC50 of 5.48. The same compound gave a negative-log EC50 (pEC50) in the assay filed under Rattus norvegicus [3] of 4.48. In the assay filed under Rattus norvegicus [4], this compound gave a Relative efficacy of 0.9.
As for `Cc1c(O)c(=O)ccn1CCCc1cc(C(C)(C)C)c(O)c(C(C)(C)C)c1`, the pIC50 in the assay listed under Rattus norvegicus [2] was 6.00. Further, in the assay filed under Rattus norvegicus [5], the Relative efficacy worked out at 0.8. Further, the negative-log EC50 (pEC50) in the assay filed under Rattus norvegicus [3] was 6.52.
`Cc1c(O)c(=O)ccn1CCSc1cc(C(C)(C)C)c(O)c(C(C)(C)C)c1` registered a Relative efficacy in the assay listed under Rattus norvegicus [6] of 0.6. The same compound gave a pIC50 in the assay filed under Rattus norvegicus [2] of 6.40. In the assay filed under Rattus norvegicus [3], the pEC50 was 6.40.
As to `COc1cc(CCCn2ccc(=O)c(O)c2C)cc(OC)c1O`, the Relative efficacy in the assay listed under Rattus norvegicus [7] stood at 0.8. Besides, the negative-log IC50 (pIC50) in the assay listed under Rattus norvegicus [2] is 5.70. In the assay listed under Rattus norvegicus [3], this compound showed a pEC50 of 4.57.
For the compound `Cc1c(O)c(=O)ccn1CCc1cc(C(C)(C)C)c(O)c(C(C)(C)C)c1`, the pIC50 in the assay listed under Rattus norvegicus [2] was 6.52. Also, in the assay listed under Rattus norvegicus [5], the Relative efficacy is 0.9. For the same compound, the pEC50 in the assay listed under Rattus norvegicus [3] was 6.52.
`CCNCc1cc(C(C)(C)C)c(O)c(C(C)(C)C)c1`: the pIC50 in the assay filed under Rattus norvegicus [2] was 4.83. The compound also displayed a Relative efficacy in the assay listed under Rattus norvegicus [8] of 0.9. The pEC50 in the assay filed under Rattus norvegicus [3] was 5.30.
Compound `Cc1cc(C(C)(C)C)c(O)c(C(C)(C)C)c1` [BUTYLATED HYDROXYTOLUENE] came in with a Relative efficacy in the assay filed under Rattus norvegicus [9] of 0.9. Also, the negative-log IC50 (pIC50) in the assay listed under Rattus norvegicus [2] is 5.23. In addition, the pEC50 in the assay listed under Rattus norvegicus [3] was 5.22.
As for `Cc1c(O)c(=O)ccn1C` [DEFERIPRONE], in the assay listed under Rattus norvegicus [2], the pIC50 was 5.41. In addition, the Relative efficacy in the assay filed under Rattus norvegicus [10] was found to be 1. For the same compound, in the assay filed under Rattus norvegicus [3], the negative logarithm of the EC50 (pEC50) is 4.33.
As for `Cc1c(C)c2c(c(C)c1O)CCC(C)(C(=O)O)O2` (stereo not given) [TROLOX], the pIC50 in the assay filed under Rattus norvegicus [2] was 4.54. Also, the pEC50 in the assay listed under Rattus norvegicus [3] was 4.11. Further, the Relative efficacy in the assay filed under Rattus norvegicus [11] was determined as 0.9.
